# In ChEMBL document CHEMBL1143019, “Hybrid molecules of estrone: new compounds with potential antibacterial, antifungal, and antiproliferative activities” (2007):
# Legend:
# [1] = system: Mycobacterium tuberculosis; assay: Antimicrobial activity against Mycobacterium tuberculosis My 331/88 after 14 days; format: functional; conditions: 336 h
# [2] = system: Mycobacterium avium; assay: Antimicrobial activity against Mycobacterium avium My 330/88 after 14 days; format: functional; conditions: 336 h
# [3] = system: Mycobacterium avium; assay: Antimicrobial activity against Mycobacterium avium My 330/88 after 21 days; format: functional; conditions: 504 h
# [4] = system: Mycobacterium kansasii; assay: Antimicrobial activity against Mycobacterium kansasii My 235/80 after 7 days; format: functional; conditions: 168 h
# Method in brief: (§1)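 Run in Šula semisynthetic liquid medium containing bovine serum. Compounds added as DMSO solutions at final concentrations of […]. Each strain was also inoculated onto Löwenstein–Jensen medium to control inoculum sterility and growth.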
# [5] = system: Mycobacterium kansasii; assay: Antimicrobial activity against Mycobacterium kansasii My 6509/96 after 7 days; format: functional; conditions: 168 h; method in brief: as §1
# [6] = system: Mycobacterium kansasii; assay: Antimicrobial activity against Mycobacterium kansasii My 6509/96 after 14 days; format: functional; conditions: 336 h; method in brief: as §1
# [7] = system: Candida albicans; assay: Antifungal activity against Candida albicans ATCC 44859 after 24 hrs; format: functional; conditions: ATCC 44859, 24 h
# Method in brief: (§2)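 Modified NCCLS M27-A broth microdilution with clinical isolates subcultured on Sabouraud dextrose agar. Suspensions diluted 1:50 in RPMI 1640 to give a final inoculum of 0.5–2.5×10³ CFU/mL for yeasts or 0.5–5×10⁴ CFU/mL for molds. The RPMI had L-glutamine, no bicarbonate, and 0.165 M MOPS to pH 7.0. Twofold dilutions from 250 to 0.49. Plates held at 35 °C, humid, without agitation. MIC is the lowest concentration giving ≥80% inhibition versus drug-free control, read at 24 and 48 h.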
# [8] = system: Candida albicans; assay: Antifungal activity against Candida albicans ATCC 44859 after 48 hrs; format: functional; conditions: ATCC 44859, 48 h; method in brief: as §2
# [9] = system: Candida tropicalis; assay: Antifungal activity against Candida tropicalis 156 after 24 hrs; format: functional; method in brief: as §2
# [10] = system: Candida tropicalis; assay: Antifungal activity against Candida tropicalis 156 after 48 hrs; format: functional; method in brief: as §2
# [11] = system: Pichia kudriavzevii; assay: Antifungal activity against Candida krusei E28 after 24 hrs; format: functional; method in brief: as §2
# [12] = system: Pichia kudriavzevii; assay: Antifungal activity against Candida krusei E28 after 48 hrs; format: functional; method in brief: as §2
# [13] = system: Nakaseomyces glabratus; assay: Antifungal activity against Candida glabrata 20/I after 24 hrs; format: functional; method in brief: as §2
# [14] = system: Nakaseomyces glabratus; assay: Antifungal activity against Candida glabrata 20/I after 48 hrs; format: functional; method in brief: as §2
# [15] = system: Trichosporon beigelii; assay: Antifungal activity against Trichosporon beigelii 1188 after 24 hrs; format: functional; method in brief: as §2
# [16] = system: Trichosporon beigelii; assay: Antifungal activity against Trichosporon beigelii 1188 after 48 hrs; format: functional; method in brief: as §2
# [17] = system: Aspergillus fumigatus; assay: Antifungal activity against Aspergillus fumigatus 231 after 24 hrs; format: functional; method in brief: as §2
# [18] = system: Aspergillus fumigatus; assay: Antifungal activity against Aspergillus fumigatus 231 after 48 hrs; format: functional; method in brief: as §2
# [19] = system: Lichtheimia corymbifera; assay: Antifungal activity against Absidia corymbifera 272 after 24 hrs; format: functional; method in brief: as §2
# [20] = system: Lichtheimia corymbifera; assay: Antifungal activity against Absidia corymbifera 272 after 48 hrs; format: functional; method in brief: as §2
# [21] = system: Trichophyton benhamiae; assay: Antifungal activity against Trichophyton mentagrophytes 445 after 72 hrs; format: functional, Arthroderma benhamiae
# Method in brief: (§3)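 Same modified M27-A microdilution with the mold inoculum of 0.5–5×10⁴ CFU/mL. Medium was RPMI 1640 with L-glutamine, no bicarbonate, and 0.165 M MOPS at pH 7.0. Twofold dilutions from 250 to 0.49. Incubated at 35 °C in a humid atmosphere.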
# [22] = system: Trichophyton benhamiae; assay: Antifungal activity against Trichophyton mentagrophytes 445 after 120 hrs; format: functional, Arthroderma benhamiae; method in brief: as §3
# [23] = system: L929; assay: Antiproliferative activity against mouse L929 cells after 72 hrs; format: functional; conditions: L929, 72 h
# Method in brief: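 About 10,000 adherent cells per well in RPMI 1640 with 10% heat-inactivated FBS and penicillin/streptomycin, without HEPES. Exposed to 10 concentrations for 72 h at 37 °C in humidified 5% CO₂. Monolayers fixed with glutaraldehyde, stained 15 min with 0.05% methylene blue, and eluted with 0.33 N HCl; OD read at 630 nm. GI50 derived from dose–response curves relative to control.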
# [24] = system: K562; assay: Antiproliferative activity against human K562 cells after 72 hrs; format: functional; conditions: K562, 72 h
# Method in brief: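 About 10,000 suspension cells per well in RPMI 1640 with 10% heat-inactivated FBS and penicillin/streptomycin, without HEPES. Exposed to 10 concentrations for 72 h at 37 °C in humidified 5% CO₂. Wells diluted 1:50 in CASYTON and counted electronically, each result the mean of three successive counts. GI50 is where the concentration–response curve crosses 50% of control cell count.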
# [25] = system: HeLa; assay: Cytotoxicity against human HeLa cells after 72 hrs; format: functional; conditions: for CC50: Homo sapiens, HeLa, 72 h
# Method in brief: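 About 10,000 cells per well in RPMI 1640 were preincubated 48 h without compound. The 10 test concentrations were then applied onto the monolayers and incubated 72 h at 37 °C in humidified 5% CO₂. Monolayers fixed with glutaraldehyde, stained with 0.05% methylene blue, and eluted with 0.33 N HCl; optical density measured at 630 nm.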
# [26] = system: Mycobacterium tuberculosis; assay: Antimicrobial activity against Mycobacterium tuberculosis My 331/88 after 21 days; format: functional; conditions: 504 h
# [27] = system: Mycobacterium kansasii; assay: Antimicrobial activity against Mycobacterium kansasii My 235/80 after 14 days; format: functional; conditions: 336 h; method in brief: as §1
# [28] = system: Mycobacterium kansasii; assay: Antimicrobial activity against Mycobacterium kansasii My 235/80 after 21 days; format: functional; conditions: 504 h; method in brief: as §1
# [29] = system: Mycobacterium kansasii; assay: Antimicrobial activity against Mycobacterium kansasii My 6509/96 after 21 days; format: functional; conditions: 504 h; method in brief: as §1
# [30] = system: Staphylococcus aureus; assay: Antibacterial activity against Staphylococcus aureus SG 511 after 24 hrs by micro-broth dilution method; format: functional; conditions: SG 511, 24 h
# Method in brief: (§4)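 Microbroth dilution per NCCLS guidelines. Bacteria grown overnight at 37 °C in Mueller–Hinton broth. Compound solution serially diluted twofold in MHB, then wells inoculated to a final 5×10⁵ CFU/mL. Incubated 24 h at 37 °C. MIC (µg/mL) read on an automatic plate reader as the lowest dilution allowing no visible growth.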
# [31] = system: Staphylococcus aureus; assay: Antibacterial activity against methicillin-resistant Staphylococcus aureus 994/93 after 24 hrs by micro-broth dilution method; format: functional
# Method in brief: (§5)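 Broth microdilution per NCCLS in Mueller–Hinton broth. Overnight cultures grown at 37 °C. Compound serially diluted twofold, then wells inoculated to a final 5×10⁵ CFU/mL. Plates held at 37 °C for 24 h. MIC (µg/mL) read on an automatic plate reader as the lowest dilution with no visible growth.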
# [32] = system: Staphylococcus aureus; assay: Antibacterial activity against methicillin-resistant Staphylococcus aureus 134/94 after 24 hrs by microbroth dilution method; format: functional; method in brief: as §5
# [33] = system: Micrococcus luteus; assay: Antibacterial activity against Micrococcus luteus ATCC 10240 after 24 hrs by microbroth dilution method; format: functional; conditions: ATCC 10240, 24 h; method in brief: as §4
# [34] = system: Enterococcus faecalis; assay: Antibacterial activity against Enterococcus faecalis 1528 after 24 hrs by micro-broth dilution method; format: functional; method in brief: as §4
# [35] = system: Mycolicibacterium smegmatis; assay: Antimicrobial activity against Mycobacterium smegmatis SG 987 after 24 hrs by micro-broth dilution method; format: functional; method in brief: as §4
# [36] = system: Mycolicibacterium aurum; assay: Antimicrobial activity against Mycobacterium aurum SB 66 after 24 hrs by micro-broth dilution method; format: functional; method in brief: as §4
# [37] = system: Mycolicibacterium vaccae; assay: Antimicrobial activity against Mycobacterium vaccae 10670 after 24 hrs by micro-broth dilution method; format: functional; method in brief: as §4
# [38] = system: Mycolicibacterium fortuitum; assay: Antimicrobial activity against Mycobacterium fortuitum Borstel after 24 hrs by microbroth dilution method; format: functional; method in brief: as §4
SMILES,MIC [1] [µM],MIC [2] [µM],MIC [3] [µM],MIC [4] [µM],MIC [5] [µM],MIC [6] [µM],MIC [7] [µM],MIC [8] [µM],MIC [9] [µM],MIC [10] [µM],MIC [11] [µM],MIC [12] [µM],GI50 [23] [µg/mL],GI50 [24] [µg/mL],CC10 [25] [µg/mL],CC50 [25] [µg/mL],MIC [26] [µM],MIC [27] [µM],MIC [28] [µM],MIC [29] [µM],further results
C[C@]12CC[C@@H]3c4ccc(OCCCCCCCBr)cc4CC[C@H]3[C@@H]1CCC2=O,32,16,32,62.5,62.5,62.5,> 125,> 125,> 125,> 125,> 125,> 125,49.9,13.1,16.3,> 50,,,,,MIC [13]: > 125 µM; MIC [14]: > 125 µM; MIC [15]: > 125 µM; MIC [16]: > 125 µM; MIC [17]: > 125 µM; MIC [18]: > 125 µM; MIC [19]: > 125 µM; MIC [20]: > 125 µM; MIC [21]: > 125 µM; MIC [22]: > 125 µM
c1ccc(CSc2nnnn2-c2ccccc2)cc1,16,32,125,16,16,32,> 250,> 250,> 250,> 250,> 250,> 250,22.5,36.1,8.7,41.6,62.5,32,125,125,MIC [13]: > 250 µM; MIC [14]: > 250 µM; MIC [15]: > 250 µM; MIC [16]: > 250 µM; MIC [17]: > 250 µM; MIC [18]: > 250 µM; MIC [19]: > 250 µM; MIC [20]: > 250 µM; MIC [21]: 31.3 µM; MIC [22]: 62.5 µM
c1ccc(CSc2ccncc2)cc1,125,125,125,62.5,62.5,125,,,,,,,34.3,> 50,14,23.6,125,125,125,125,MIC [30]: 100 µg/mL; MIC [31]: 100 µg/mL; MIC [32]: > 100 µg/mL; MIC [33]: 100 µg/mL; MIC [34]: 100 µg/mL; MIC [35]: 100 µg/mL; MIC [36]: 25 µg/mL; MIC [37]: 50 µg/mL; MIC [38]: 50 µg/mL
Clc1ccc(CSc2ccncc2)cc1,32,62.5,62.5,32,32,62.5,,,,,,,21.2,19.8,8.6,16.3,62.5,62.5,62.5,62.5,MIC [30]: 50 µg/mL; MIC [31]: 100 µg/mL; MIC [32]: > 100 µg/mL; MIC [33]: 50 µg/mL; MIC [34]: 100 µg/mL; MIC [35]: 25 µg/mL; MIC [36]: 12.5 µg/mL; MIC [37]: 25 µg/mL; MIC [38]: 12.5 µg/mL
